# Source: PubChem BioAssay
# CHO-K1 Ca ag: counter-screen for M1 agonists: effect in parental CHO-K1 cells; Fluo-8 calcium fluorescence; scaled to maximal ATP response, vehicle zero; activation, % at 3 µM; actives 0.48% (n = 360,000); AID 602248; in the data active = activation above about 15%;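 also: untransfected CHO-K1 host cells lacking M1 receptor as counterscreen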
# OX1R antag-1: antagonists of human orexin 1 receptor (OX1R); OX1R-expressing cells, FRET antagonist read-out; O43613; inhibition, % at 6.6 µM; AID 485270; actives 1.8% (n = 330,000); in the data active = inhibition mostly above about 38%, no sharp cut-off; inactive = mostly below about 40%;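 also: 0% = agonist challenge alone and 100% = reference antagonist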
# Target sequence (O43613 whole entry, looked up): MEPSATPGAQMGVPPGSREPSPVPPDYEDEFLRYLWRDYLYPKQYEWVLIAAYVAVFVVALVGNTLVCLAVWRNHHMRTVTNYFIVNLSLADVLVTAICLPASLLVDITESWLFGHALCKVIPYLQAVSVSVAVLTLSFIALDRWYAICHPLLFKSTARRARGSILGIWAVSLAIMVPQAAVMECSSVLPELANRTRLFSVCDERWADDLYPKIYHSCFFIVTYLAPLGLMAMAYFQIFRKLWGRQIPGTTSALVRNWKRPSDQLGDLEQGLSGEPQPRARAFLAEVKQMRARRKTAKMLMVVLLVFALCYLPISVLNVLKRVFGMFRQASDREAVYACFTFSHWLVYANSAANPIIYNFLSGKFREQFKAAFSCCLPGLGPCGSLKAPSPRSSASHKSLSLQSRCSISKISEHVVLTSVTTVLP
# CHO-K1 Ca PAM: M1 PAM counterscreen hit in parental CHO-K1 cells; ATP EC20, Fluo-8 calcium fluorescence; 0% at ATP EC20, 100% at ATP max; activation, % at 3 µM; actives 0.02% (n = 360,000);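 active = activation above the run cutoff, the mean activation of all test compounds plus 3 SD, cut at about 40% in these data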;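 also: peak over basal fluorescence ratio in a 140 s read after ATP addition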
# CHO-K1 Ca antag: nonselective inhibitor or artifact in parental CHO-K1 cells | ATP-induced calcium, Fluo-8 fluorescence | inhibition, % at 3 µM | actives 0.6% (n = 360,000);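 active = inhibition above a per-plate cutoff, the plate's mean sample inhibition plus 3 SD, cut at about 24% in these data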;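 also: 0% = DMSO plus EC80 ATP and 100% = DMSO alone without ATP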
# OX1R antag-2: antagonists of human orexin 1 receptor; O43613; inhibition, % at 5 µM; CHO/OX1R cells, Fluo-8 calcium fluorescence, orexin A; actives 0.43% (n = 330,000); AID 434989;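 active = inhibition above its plate's threshold, mean inhibition of all tested compounds on the plate plus 3 SD, cut at about 37% in these data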;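 also: 0% = orexin A challenge wells and 100% = SB-334867-A antagonist wells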
# CHO parental Ca: counter-screen for OX1R antagonists: effect in parental CHO cells. actives 0.63% (n = 330,000). parental CHO-K1, ATP-induced calcium, Fluo-8 fluorescence. AID 463079. inhibition, % at 5.6 µM;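 active = inhibition above that plate's mean sample inhibition plus 3 SD, cut at about 26% in these data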;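 also: 0% = ATP-challenged DMSO wells and 100% = DMSO wells without ATP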
#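 Test system: untransfected parental CHO cell line. Compound: one dose, 5.6 µM nominal. Detection: intracellular calcium via Fluo-8 no-wash fluorescent dye. Measure: % inhibition. Benchmarks: ATP-challenged DMSO wells low, unchallenged DMSO wells high.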
# An asterisk follows results filed as active; nt = no result given. This is a sample that favours compounds with a hit; in the whole collection about 2.9% have one here.
SMILES,CHO-K1 Ca ag,OX1R antag-1,CHO-K1 Ca PAM,CHO-K1 Ca antag,OX1R antag-2,CHO parental Ca
Cc1cccc(C(=O)N[C@H](C(=O)NCCc2ccc(S(N)(=O)=O)cc2)C(C)C)c1,0,19,15,-12,-2,-7
Cc1cccc(C(=O)NCC(=O)N2CCN(c3ccc(Cl)cc3)CC2)c1,16*,1,12,-13,-23,-13
CCOc1ccc(CCNC(=O)c2cccc(NC3=NC4CS(=O)(=O)CC4S3)c2)cc1 (centres undefined),0,2,-6,6,-18,-8
CN(C)S(=O)(=O)c1ccc(Cl)c(NC(=O)CN2CCCCCC2)c1,1,17,6,-13,-27,7
CCN(CC(=O)Nc1ccc(OC)cc1)C(=O)c1cccc(S(=O)(=O)N2CCN(c3ccccc3)CC2)c1,1,nt,-16,15,nt,nt
Cc1c(N(C)S(=O)(=O)c2ccc(Cl)c(C(=O)NCC(C)(C)N3CCOCC3)c2)c(=O)n(-c2ccccc2)n1C,0,nt,6,-14,nt,nt
COc1cccc(NC(=O)C2CCN(S(=O)(=O)c3ccc(N4CCCC4=O)cc3)CC2)c1,13,nt,0,-8,nt,nt
COc1ccc(C(=O)/C=C\c2ccc(NC(=O)c3cccs3)cc2)cc1,0,15,-8,27*,-4,-12
COc1ccc(CN(C)C(=O)CCCNC(=O)c2ccc(Cl)cc2)cc1,1,4,3,-15,-21,-12
COC(=O)c1[nH]c2ccccc2c1NC(=O)CN1CCN(c2cccc(OC)c2)C(C)C1 (centres undefined),2,48,-7,28*,1,-14
O=C(O)c1ccc(OCCOc2ccccc2)cc1,1,0,4,-13,-3,-11
CN1OCC(S(=O)(=O)c2ccccc2)C1c1ccccc1 (centres undefined),0,13,0,13,-19,-13
CC(C)c1ccc(NC(=O)CSC(C)c2nc3ccccc3c(=O)[nH]2)cc1 (centres undefined),2,63*,12,-11,2,-5
CCOC(=O)COc1cc([N+](=O)[O-])cc2cccnc12,-1,42*,3,-16,2,-6
O=C(N/N=C(\c1ccccc1)c1cccnc1)c1cc(O)ccc1O,nt,23,nt,nt,1,-9
CCN(CC1COc2ccccc2O1)C(=O)c1ccc(Cl)c(S(=O)(=O)N2CC(C)OC(C)C2)c1 (centres undefined),2,50*,6,4,-11,-15
Cc1ccc2nc3ccc(N4CCCCCCC4)nn3c(=O)c2c1,1,56,18,2,-26,-10
O=C1C=C(NCCN2CCOCC2)C(=O)c2cnccc21,nt,115*,nt,nt,1,-4
CCCNC1=C(N(C(C)=O)c2cccc(F)c2)C(=O)c2ccccc2C1=O,0,68*,26,-19,-17,-5
O=[N+]([O-])c1ccc(N/N=C/c2c[nH]c3ccccc23)c(S(=O)(=O)Nc2ccc(Cl)cc2)c1,0,5,14,-6,2,5
O=C1NC[C@H](CCCCN2C[C@H](Cc3ccccc3)N(Cc3ccccc3)C(=O)C2=O)N(CC2CCCCC2)C1=O,0,nt,-4,-5,nt,nt
CCC(C)(O)c1cnc(CC(C)C)c(=O)n1O (centres undefined),0,nt,1,-2,nt,nt
COc1ccc(CNCCc2ccc(Cl)cc2)cc1OCc1ccccc1,14,8,3,8,2,42*
COc1ccc(OCC(=O)Nn2c(-c3ccc(C)cc3)nc3ccccc3c2=O)cc1,4,19,8,-1,-13,-17
Cc1ccc(S(=O)(=O)n2nc(C)c(Br)c2C)c(C)c1C,0,47,2,1,52*,38
SMILES,CHO-K1 Ca ag,OX1R antag-1,CHO-K1 Ca PAM,CHO-K1 Ca antag,OX1R antag-2,CHO parental Ca
NC(=S)N=Nc1c(O)n(Cc2ccccc2)c2ccccc12,2,29,25,-1,-6,-6
COc1ccc(C2=NOC(C(=O)NCc3cccnc3)C2)cc1 (centres undefined),2,5,-4,-13,-3,-2
OCCCc1nc2n(n1)C(c1cccs1)C=C(c1ccc(Br)cc1)N2 (centres undefined),nt,17,nt,nt,30,39*
CN(C)c1ccc(-c2ccnc3c2CC(C)(C(=O)NCCc2ccccc2)O3)cc1 (centres undefined),0,nt,-9,4,nt,nt
O=C(COc1ccc(OCc2ccccc2)cc1)NC1CCOC1=O (centres undefined),2,28,-1,8,-2,38*
CC(=O)Nc1ccc2c(c1)ncn2-c1ccccc1,0,6,6,-6,9,-5
Cc1ccc(C(C(=O)NC2CCCC2)N(C(=O)Cc2cccs2)c2ccc(C)c(C)c2)o1 (centres undefined),3,53*,15,-14,13,40*
CCCOc1cc(N(CC)CC)ccc1/C=C(/C#N)c1nc2ccc(C)cc2[nH]1,17*,16,-4,35*,118*,75*
O=C(COC(=O)CNC(=O)c1ccco1)NCCN1C(=O)CSC1=O,0,8,-6,31*,-13,-10
O=C(Nc1cccc2c1CCCC2)c1ccccc1Br,1,0,13,-3,14,44*
COc1ccc(OC)c(NC(=O)c2cnc(Nc3ccccc3OC)c3ccccc23)c1,-1,68*,30,-20,18,-34
CCCCN1C(=O)C(CC(=O)NCCc2ccccn2)CC(C(=O)N(C(C)C)C(C)C)=C1C (centres undefined),0,nt,10,-10,nt,nt
N#C/C(=C/c1ccc(N2CCCCC2)o1)C(=O)Nc1ccc(Cl)cc1,79*,19,-1,36*,99*,77*
CS(=O)(=O)c1ccc(Cl)c(NC(=O)c2cc(=O)[nH]c3ccc(S(=O)(=O)N4CCOCC4)cc23)c1,1,8,7,-12,-16,-12
Cc1ccc(S(=O)(=O)C(c2ccccc2)c2c(C)noc2C)cc1 (centres undefined),0,15,5,1,-8,-11
CCN1C(=O)c2c(C)nc3ccccc3c2C1=O,0,39*,9,-18,-20,-14
CC(c1ccccc1C(O)(c1ccccc1)c1ccccc1)N(C)C (centres undefined),23*,5,4,6,32,30*
CC(=O)c1ccc(N2CCN(c3ccccc3O)CC2)c([N+](=O)[O-])c1,19*,79*,-7,14,63*,44*
O=C(Nc1ccccc1)NC1CCS(=O)(=O)C1 (centres undefined),0,-2,11,-5,-6,-5
COc1ccccc1-c1cc(SC)c(C#N)c(=O)o1,0,51*,-3,3,-7,5
Cc1ccc(Cl)cc1N1CCN(C(=O)c2cc3c(=O)[nH]c4ccccc4c3n2C)CC1,6,17,18,-15,40,45*
